Active and inactive are the calls of the source. No cut-off for these calls is given here.
Tests used:
[1] = system: L1210; experiment: Cytotoxicity against mouse L1210 cells; format: functional, cell-based
[2] = system: L1210; experiment: Antitumor activity against mouse L1210 cells xenografted in DBA/2J mouse assessed as mean survival period at 10 mg/kg, ip administered 3 times on day 1, 5 and 9 postimplantation; format: functional; conditions: route intraperitoneal
Procedure, shortened: (§1)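 Syngeneic L1210 leukemia cells (1 × 10^6) were injected i.p. into DBA/2J mice on day 0. Ten mice were randomly assigned per treatment or vehicle group. Compounds were formulated in 30% DMSO plus 0.7% glucose solution and injected i.p. on days 1, 5 and 9. Animals were monitored daily and weighed three times weekly, with the study running 120 days.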

[3] = system: L1210; experiment: Antitumor activity against mouse L1210 cells xenografted in DBA/2J mouse assessed as mean survival period at 30 mg/kg, ip administered 3 times on day 1, 5 and 9 postimplantation; format: functional; conditions: route intraperitoneal; procedure, shortened: as §1
[4] = system: L1210; experiment: Antitumor activity against mouse L1210 cells xenografted in DBA/2J mouse assessed as mean survival period at 60 mg/kg, ip administered 3 times on day 1, 5 and 9 postimplantation; format: functional; conditions: route intraperitoneal; procedure, shortened: as §1
[5] = system: L1210; experiment: Antitumor activity against mouse L1210 cells xenografted in DBA/2J mouse assessed as mean survival period at 100 mg/kg, ip administered 3 times on day 1, 5 and 9 postimplantation; format: functional; conditions: route intraperitoneal; procedure, shortened: as §1
[6] = system: L1210; experiment: Antitumor activity against mouse L1210 cells xenografted in DBA/2J mouse at 10 mg/kg, ip administered 3 times on day 1, 5 and 9 postimplantation relative to control; format: functional; conditions: route intraperitoneal
Procedure, shortened: (§2)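 DBA/2J mice received syngeneic L1210 cells (1 × 10^6) i.p. on day 0. Groups of ten mice were randomised to drug or vehicle. Dosing was i.p. on days 1, 5 and 9 in 30% DMSO plus 0.7% glucose solution. Animals were checked daily and weighed three times per week. The study ran 120 days, with survival compared against untreated controls.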

[7] = system: L1210; experiment: Antitumor activity against mouse L1210 cells xenografted in DBA/2J mouse at 30 mg/kg, ip administered 3 times on day 1, 5 and 9 postimplantation relative to control; format: functional; conditions: route intraperitoneal; procedure, shortened: as §2
[8] = system: L1210; experiment: Antitumor activity against mouse L1210 cells xenografted in DBA/2J mouse at 60 ug/kg, ip administered 3 times on day 1, 5 and 9 postimplantation relative to control; conditions: route intraperitoneal
[9] = system: L1210; experiment: Antitumor activity against mouse L1210 cells xenografted in DBA/2J mouse at 100 ug/kg, ip administered 3 times on day 1, 5 and 9 postimplantation relative to control; conditions: route intraperitoneal
[10] = system: L1210; experiment: Antitumor activity against mouse L1210 cells xenografted in DBA/2J mouse assessed as mean survival period at 200 mg/kg, ip administered 3 times on day 1, 5 and 9 postimplantation; format: functional; conditions: route intraperitoneal; procedure, shortened: as §1
[11] = system: L1210; experiment: Antitumor activity against mouse L1210 cells xenografted in DBA/2J mouse at 200 mg/kg, ip administered 3 times on day 1, 5 and 9 postimplantation relative to control; format: functional; conditions: route intraperitoneal; procedure, shortened: as §1
[12] = system: L1210; experiment: Antitumor activity against mouse L1210 cells xenografted in DBA/2J mouse assessed as survival at 100 mg/kg, ip administered 3 times on day 1, 5 and 9 postimplantation; format: functional, organism-based; procedure, shortened: as §1
[13] = system: L1210; experiment: Antitumor activity against mouse L1210 cells xenografted in DBA/2J mouse assessed as survival at 10 mg/kg, ip administered 3 times on day 1, 5 and 9 postimplantation; format: functional, organism-based; procedure, shortened: as §1
[14] = system: L1210; experiment: Antitumor activity against mouse L1210 cells xenografted in DBA/2J mouse assessed as survival at 30 mg/kg, ip administered 3 times on day 1, 5 and 9 postimplantation; format: functional, organism-based; procedure, shortened: as §1
[15] = system: L1210; experiment: Antitumor activity against mouse L1210 cells xenografted in DBA/2J mouse assessed as survival at 60 mg/kg, ip administered 3 times on day 1, 5 and 9 postimplantation; format: functional, organism-based; procedure, shortened: as §1
[16] = system: L1210; experiment: Antitumor activity against mouse L1210 cells xenografted in DBA/2J mouse assessed as survival at 200 mg/kg, ip administered 3 times on day 1, 5 and 9 postimplantation; format: functional, organism-based; procedure, shortened: as §1
[17] = system: L1210; experiment: Antitumor activity against mouse L1210 cells xenografted in DBA/2J mouse assessed as mean survival period at 50 mg/kg, ip administered 3 times on day 1, 5 and 9 postimplantation; format: functional; conditions: route intraperitoneal; procedure, shortened: as §1
[18] = system: L1210; experiment: Antitumor activity against mouse L1210 cells xenografted in DBA/2J mouse assessed as mean survival period at 250 mg/kg, ip administered 3 times on day 1, 5 and 9 postimplantation; format: functional; conditions: route intraperitoneal; procedure, shortened: as §1
[19] = system: L1210; experiment: Antitumor activity against mouse L1210 cells xenografted in DBA/2J mouse assessed as mean survival period at 500 mg/kg, ip administered 3 times on day 1, 5 and 9 postimplantation; format: functional; conditions: route intraperitoneal; procedure, shortened: as §1
[20] = system: L1210; experiment: Antitumor activity against mouse L1210 cells xenografted in DBA/2J mouse at 50 mg/kg, ip administered 3 times on day 1, 5 and 9 postimplantation relative to control; format: functional; conditions: route intraperitoneal; procedure, shortened: as §1
[21] = system: L1210; experiment: Antitumor activity against mouse L1210 cells xenografted in DBA/2J mouse at 250 mg/kg, ip administered 3 times on day 1, 5 and 9 postimplantation relative to control; format: functional; conditions: route intraperitoneal; procedure, shortened: as §1
[22] = system: L1210; experiment: Antitumor activity against mouse L1210 cells xenografted in DBA/2J mouse at 500 mg/kg, ip administered 3 times on day 1, 5 and 9 postimplantation relative to control; format: functional; conditions: route intraperitoneal; procedure, shortened: as §1
[23] = system: L1210; experiment: Antitumor activity against mouse L1210 cells xenografted in DBA/2J mouse assessed as survival at 50 mg/kg, ip administered 3 times on day 1, 5 and 9 postimplantation; format: functional, organism-based; procedure, shortened: as §1
[24] = Chemical stability of the compound in phosphate buffer of pH 7 assessed as half life; format: physicochemical
Procedure, shortened: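 The compound was held in pH 7.0 phosphate buffer for up to 72 h. Cleavage was followed as release of CBI-indole2, and the half-life was estimated from this.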

## COc1c(O)c2c(c3cc(C(=O)N4CCc5c4c(O)c(OC)c4[nH]c(C(=O)N6C[C@H]7C[C@@]78C6=CC(=O)c6[nH]cc(C)c68)cc54)[nH]c13)CCN2C(N)=O [(+)-CC-1065]
[1]
  IC50: 0.02 nM

## CC(C)(C)OC(=O)NOc1cc2c(c3ccccc13)[C@@H](CCl)CN2C(=O)c1cc2cc(NC(=O)c3cc4ccccc4[nH]3)ccc2[nH]1
[1]
  IC50: 4 nM

## CN(Oc1cc2c(c3ccccc13)[C@H](CCl)CN2C(=O)c1cc2cc(NC(=O)c3cc4ccccc4[nH]3)ccc2[nH]1)C(=O)OC(C)(C)C
[1]
  IC50: 0.9 nM

## CN(Oc1cc2c(c3ccccc13)[C@@H](CCl)CN2C(=O)c1cc2cc(NC(=O)c3cc4ccccc4[nH]3)ccc2[nH]1)C(=O)OC(C)(C)C
[1]
  IC50: 30 nM

## CC(C)(C)OC(=O)NOc1cc2c(c3ccccc13)[C@H](CCl)CN2C(=O)c1cc2cc(NC(=O)c3cc4ccccc4[nH]3)ccc2[nH]1
[1]
  IC50: 0.1 nM
[2]
  Time: 50 days
[3]
  Time: 58 days
[4]
  Time: 69 days
[5]
  Time: 86 days
[6]
  T/C: 225%
[7]
  T/C: 265%
[8]
  T/C: 315%
[9]
  T/C: 389%

## O=C(Nc1ccc2[nH]c(C(=O)N3C[C@H](CCl)c4c3cc(O)c3ccccc43)cc2c1)c1cc2ccccc2[nH]1
[1]
  IC50: 0.9 nM

## COC(=O)NOc1cc2c(c3ccccc13)[C@H](CCl)CN2C(=O)c1cc2cc(NC(=O)c3cc4ccccc4[nH]3)ccc2[nH]1
[1]
  IC50: 0.5 nM
[2]
  Time: 24 days
[3]
  Time: 29 days
[4]
  Time: 28 days
[5]
  Time: 27 days
[10]
  Time: 32 days
[6]
  T/C: 110%
[7]
  T/C: 133%
[11]
  T/C: 145%
[12]
  Activity: inactive
[13]
  Activity: inactive
[14]
  Activity: inactive
[15]
  Activity: inactive
[16]
  Activity: inactive
[8]
  T/C: 126%
[9]
  T/C: 122%

## NC(=O)NOc1cc2c(c3ccccc13)[C@H](CCl)CN2C(=O)c1cc2cc(NC(=O)c3cc4ccccc4[nH]3)ccc2[nH]1
[1]
  IC50: 1.1 nM
[5]
  Time: 33 days
[17]
  Time: 29 days
[18]
  Time: 39 days
[19]
  Time: 71 days
[20]
  T/C: 133%
[21]
  T/C: 177%
[22]
  T/C: 323%
[23]
  Activity: inactive
[12]
  Activity: inactive
[9]
  T/C: 152%

## COC(=O)NOc1cc2c(c3ccccc13)[C@@H](CCl)CN2C(=O)c1cc2cc(NC(=O)c3cc4ccccc4[nH]3)ccc2[nH]1
[1]
  IC50: 9 nM

## CC(C)(C)C(=O)NOc1cc2c(c3ccccc13)[C@@H](CCl)CN2C(=O)c1cc2cc(NC(=O)c3cc4ccccc4[nH]3)ccc2[nH]1
[1]
  IC50: 3.5 nM

## O=C(Nc1ccc2[nH]c(C(=O)N3C[C@@H](CCl)c4c3cc(O)c3ccccc43)cc2c1)c1cc2ccccc2[nH]1 [SECO-CBI-INDOLE]
[1]
  IC50: 0.03 nM
[2]
  Time: 42 days
[3]
  Time: 51 days
[4]
  Time: 78 days
[5]
  Time: 73 days
[6]
  T/C: 192%
[7]
  T/C: 230%
[8]
  T/C: 352%
[9]
  T/C: 333%

## NC(=O)NOc1cc2c(c3ccccc13)[C@@H](CCl)CN2C(=O)c1cc2cc(NC(=O)c3cc4ccccc4[nH]3)ccc2[nH]1
[1]
  IC50: 30 nM

## CC(C)(C)C(=O)NOc1cc2c(c3ccccc13)[C@H](CCl)CN2C(=O)c1cc2cc(NC(=O)c3cc4ccccc4[nH]3)ccc2[nH]1
[1]
  IC50: 0.08 nM
[24]
  half-life: 360 min
